Experimental data pooled from the literature.
Target: Serine/threonine-protein kinase OSR1 (OXSR1, Homo sapiens, UniProt O95747)

For `CS(=O)(=O)CCNCc1ccc(-c2ccc3ncnc(Nc4ccc(OCc5cccc(F)c5)c(Cl)c4)c3c2)o1`, the remaining signal was 105% (cell-free assay; 0.5 µM).
The remaining activity of `Cc1ccc(C(=O)Nc2ccc(CN3CCN(C)CC3)c(C(F)(F)F)c2)cc1C#Cc1cnc2cccnn12` is reported as 96% (enzyme activity; inhibitor; 23.5 nM).
For `C[C@@H]1CCN(C(=O)CC#N)C[C@@H]1N(C)c1ncnc2[nH]ccc12`, the remaining signal was 98.2% (cell-free assay; inhibitor; 0.5 µM).
The ΔTm of `CCN1CCC2(CC1)NC(=O)c1c(c3ccc(Cl)c(Cl)c3n1C)C2C#N` (racemic) is reported as 0 °C (thermal stability; DSF; 10 µM).
For `Cc1nc(Cc2cccc(C(F)(F)F)c2)sc1-c1ccc(C(N)=O)nc1`, the remaining binding was 100% (cell-free assay; competition with immobilised ligand; 1 µM).
`CCCCNc1ncc2c(-c3ccc(F)cc3)nn(C[C@H]3CC[C@H](N)CC3)c2n1` has an inhibition of 8.2% (target engagement in cells; inhibitor; chemoproteomics; 20 mM).
The ΔTm of `N#CC1c2c([nH]c3c(Cl)c(Cl)ccc23)C(=O)NC12CCCCC2` (racemic) is reported as 0.1 °C (thermal stability; DSF; 10 µM).
`COc1cc(Nc2cnc(C#N)c(O[C@H](C)CN(C)C)n2)ncc1-c1cnn(C)c1` has a remaining activity of 115% (enzyme activity; inhibitor; radiometric; 1 µM).
`CCS(=O)(=O)c1cc2cc(C[C@@](O)(CC(C)(C)c3ccc(F)cc3C(N)=O)C(F)(F)F)[nH]c2cn1` has a remaining binding of 88% (cell-free assay; competition with immobilised ligand; 1 µM).
For `Cc1ccc(NC(=O)c2ccc(CN3CCN(C)CC3)cc2)cc1Nc1nc(-c2cccnc2)cs1`, the remaining signal was 95.6% (cell-free assay; 0.5 µM).
With `CCc1ccccc1C(=O)Nc1n[nH]c2c(C)c(F)c(C3C(C#N)=C(C)N(C)C(C)=C3C#N)cc12` the remaining binding was 100% (cell-free assay; competition with immobilised ligand; 1 µM).
With `CC1(C)NC(=O)c2[nH]c3c(Cl)c(Cl)ccc3c2C1C#N` (centres unmarked) the ΔTm was -0.1 °C (thermal stability; DSF; 10 µM).
The remaining activity of `O=C(Nc1cnn(-c2csc(C(=O)NC3COC3)c2)c1)Nc1ccccc1Cl` is reported as 92.6% (enzyme activity; inhibitor; 5 µM).
For `CCCCN(CCCC)C(=O)CN1C[C@H](c2cc(OC)c3c(c2)OCO3)[C@@H](C(=O)O)[C@@H]1CC(C)(C)CCC`, the remaining binding was 89.5% (cell-free assay; competition with immobilised ligand; 1 µM).
For `Cn1c2c(c3ccc(Cl)c(Cl)c31)C(C#N)C(C)(C)NC2=O` (centres unmarked), the ΔTm was -0.1 °C (thermal stability; DSF; 10 µM).
With `Cn1nc(C(F)(F)F)cc1-c1cnc(N2CCc3cc(S(=O)(=O)Nc4c(F)cc(Cl)cc4F)cc(N4CCCC4=O)c32)nc1` the remaining binding was 99% (cell-free assay; competition with immobilised ligand; 1 µM).
`CCN1CCN(Cc2ccc(NC(=O)c3ccc(C)c(Oc4ccnc5[nH]ccc45)c3)cc2C(F)(F)F)CC1` gave an inhibition of -64.3% (target engagement in cells; inhibitor; chemoproteomics; Huh-7; 1 µM).
